Experiment: Toxicity liver stage against HepG2, at 10uM
Type: cell-based
Parameters: test concentration 10 uM, cell line HepG2-A16-CD81EGFP
Details: human, HepG2-A16-CD81EGFP cells; read-out: INHIBITION
Procedure, shortened: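 Uninfected HepG2-A16-CD81EGFP cells, 3 × 10^3 per well, 1536-well, plated on prespotted compound at 10 μM final, parasite-free screening media added to match infected plates; puromycin 10 μM positive, DMSO 0.5% negative; run in parallel with 48 h PbLuc assay at 37 °C, 5% CO2; viability by CellTiter-Glo luminescence, normalized to controls.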

| SMILES | cytotoxicity at 10 µM [%] |
| --- | --- |
| O=C(NCC1CCOC1)c1csc(-c2ccccc2)n1 (stereo unspecified) | -0.755 |
| O=C(CCNc1ncccn1)NCCc1ccc(Cl)s1 | -3.91 |
| Cc1cc(C)c(OCC(=O)NS(=O)(=O)c2c(C)noc2C)c(C)c1 | -6.64 |
| Cc1nccn1-c1cc(CNC(=O)C(C)(C)C)ccn1 | -11.9 |
| Cc1cc(N2CCN(c3nc4ccccc4cc3CO)CC2)nc(C)n1 | 7.86 |
| Cc1ccc(C(=O)NCc2ccnc(C3CCCOC3)n2)s1 (stereo unspecified) | 5.29 |
| Cc1cccnc1NCCNC(=O)C1CCN(Cc2ccco2)CC1 | -2.51 |
| O=c1ccc(-c2ccccc2F)nn1CN1CCCCCC1 | 5.76 |
| CCN1CCN(C(=O)c2cc(-c3cccn3C)n[nH]2)[C@H]2CS(=O)(=O)C[C@H]21 | -12.5 |
| Cc1cc(C(=O)NC(CC(C)C)C(=O)Nc2cc[nH]n2)c(C)o1 (stereo unspecified) | -11.7 |
| Cc1cccc(-n2cc(C(=O)N3CCCC(n4cccn4)C3)nn2)c1 (stereo unspecified) | -0.168 |
| CCCN1CCC(NC(=O)Nc2ccc(OC)c(OC)c2)CC1 | -13.4 |
| Cc1cc(C)c2c(c1)C(NC(=O)CSc1nnc[nH]1)CCO2 (stereo unspecified) | -3.91 |
| O=C1CN(C(=O)C2CCCCC2)CC(O)CN1Cc1ccc(Cl)cc1 (stereo unspecified) | 6.02 |
| COCCCN1CCCC12CCN(Cc1cccnc1OC)CC2 | 11.8 |
| O=C(CC1NC(N2CCc3ccccc3C2)=NC1=O)Nc1ccccc1 (stereo unspecified) | 2.96 |
| CN(C)C(=O)CN1CCOCC2(C1)CN(c1ncc(F)cn1)CCO2 (stereo unspecified) | -6.69 |
| O=C1CSc2ccccc2N1Cc1noc(C2CCCO2)n1 (stereo unspecified) | 8.35 |
| O=C(O)c1cccc2c(Br)cccc12 | 3.38 |
| CC(=O)N[C@@H]1CN(Cc2nnc(-c3ccccc3)o2)C[C@H]1C(C)C | -0.598 |
| CCCC1SCCN1C(=O)c1ccc(-n2ncc(C#N)c2N)cc1 (stereo unspecified) | 9.15 |
| COCC(=O)N1CCC2(CC1)CN(c1ccsc1)C(=O)CO2 | -75.6 |
| COCCN1CCN(C(=O)c2ccccc2C(C)=O)[C@H]2CS(=O)(=O)C[C@H]21 | -5.95 |

| SMILES | cytotoxicity at 10 µM [%] |
| --- | --- |
| COC(=O)CCCN(C)C(c1cccnc1)c1ccc(F)cc1F (stereo unspecified) | -0.665 |
| Cc1cc(-c2cnc(N3CCC(O)CC3)nc2-c2cccnc2C)on1 | -25.2 |
| Cc1cnc(CN2CCN(c3ccc4nncn4n3)C(C)C2)cn1 (stereo unspecified) | -2.21 |
| CC(C)(O)CCc1ccc(C(=O)N2CCN(CCS(C)(=O)=O)CC2)cc1 | -0.686 |
| O=C(NCc1ccc2c(c1)CCCO2)C1CNCCO1 (stereo unspecified) | -7.49 |
| Cn1ccnc1C1CCN(C(=O)COCC(F)(F)C(F)F)CC1 | -45.2 |
| Cc1ccc(C(=O)NS(=O)(=O)c2ccccc2C)c(=O)[nH]1 | -8.48 |
| CC(NC(=O)Nc1ccncc1)c1ccc2c(c1)CC(=O)N2 (stereo unspecified) | -5.76 |
| Cc1nonc1OCCNC(=O)COc1ccc(Cl)cc1Cl | 3.95 |
| Cc1nc2c(c(NC3CC3)n1)CCN(C(=O)C(C)(C)O)CC2 | 4.24 |
| Fc1ccc(OCCCN2CCCC(Cn3cncn3)C2)cc1 (stereo unspecified) | -7.81 |
| O=C1CCCN1CCc1nc(-c2ccsc2)no1 | -1.22 |
| O=C(NCCN1CCCCCC1=O)NCc1ccc(Cl)s1 | -1.08 |
| CN1CCCC[C@@H]2[C@H]1[C@@H](c1ccccc1)CCN2C(=O)c1ccccn1 | -14.7 |
| O=S(=O)(c1ccccc1)N1CCN(CCn2ccnc2)CC1 | -21.6 |
| Cc1cc(CN(C)Cc2ccccc2N2CCCCC2)n[nH]1 | -2.98 |
| O=C(NC1CCCc2nc(N3CCCCC3)ncc21)C1CCCC1 (stereo unspecified) | -2.05 |
| CN(C)CCCNc1ncnc2cccc(F)c12 | 9.66 |
| Cn1c(=O)[nH]c(=O)c2c1nc1n2CC(c2ccc(Br)cc2)O1 (stereo unspecified) | -1.41 |
| NC(=O)C1CCN(C(=O)c2cccn2Cc2cccs2)CC1 | -4.08 |
| COc1ccc2c(c1)OCC(CNC(=O)NC(C)(C)C)C2 (stereo unspecified) | -8.54 |
| CC(=O)NS(=O)(=O)c1ccc(F)cc1C(F)(F)F | 1.25 |
| Cc1cccc(CN2CCn3c(C(=O)N(C)C)cnc3C2)c1 | -69.5 |

| SMILES | cytotoxicity at 10 µM [%] |
| --- | --- |
| CNC(=O)C1Cn2ccnc2C2(CCN(C(=O)c3ccccn3)CC2)O1 (stereo unspecified) | -144 |
| CCNc1nc(-c2cccnc2)c(-c2ccnc(NS(C)(=O)=O)n2)s1 | -12.3 |
| CC(C)(C)CN1CCCC2(CCN(C(=O)c3cn[nH]c3)C2)C1 (stereo unspecified) | 2.87 |
| Cn1cnc2c1CCN(Cc1nc(Cc3ccccc3)no1)C2 | -7.99 |
| O=C(NCCCn1cccn1)c1csc2c1CCCC2 | -10.2 |
| CN(C)CC1CN(Cc2coc(-c3cccc(F)c3)n2)CCO1 (stereo unspecified) | -17.2 |
| CCNC(=O)[C@@H]1CCCN1C1(C(=O)NC)CCCCC1 | 5.09 |
| COCCC(=O)N1CCCC2(CCC(=O)N2CCOC)CC1 (stereo unspecified) | 2.52 |
| Cn1ccc2cc(C(=O)Nc3nc[nH]n3)ccc21 | 1.69 |
| CN(c1ccc(C(=O)NCCN2CCOCC2)c(Cl)c1)S(C)(=O)=O | -11.1 |
| CS(=O)(=O)N1C[C@H]2CC[C@@H](C1)N(Cc1ccsc1)C2 | 44.7 |
| Cc1cc(N2CCCC2)nc(CNS(=O)(=O)Cc2ccccc2)n1 | 7.48 |
| CN1CCN(Cc2nnc(C3CCN(C(CO)CO)CC3)n2C)CC1 | 2.52 |
| O=C1CO[C@H]2CN(C3CCOCC3)C[C@H]2N1Cc1ccccn1 | 0.566 |
| CCN1CCN(C(=O)c2cc(C(F)(F)F)n[nH]2)[C@H]2CS(=O)(=O)C[C@H]21 | -3.77 |
| O=C(O)c1cc(-c2cccnc2)cc(S(=O)(=O)NCc2ccccn2)c1 | -49.9 |
| CCN1CCN(c2ccc(CNC(=O)c3c(C)noc3C)cn2)CC1 | 0.265 |
| CNS(=O)(=O)c1cccc(CNC(=O)CCc2ccsc2)c1 | 13.5 |
| CCS(=O)(=O)CCNC(=O)c1ccc(-c2ccc(C)cc2)cc1F | -14.2 |
| CCOCC1CN(C(=O)N(C)C)Cc2nnn(CC3CC3)c21 (stereo unspecified) | -6.26 |
| COc1cccc(CN2CCN(c3cccc(C(C)C)n3)CC2)c1F | 4.25 |
| CC(NC(=O)CCc1cccs1)c1nnc2n1CCCCC2 (stereo unspecified) | -7.59 |
| CCOC(C)c1noc(CN2CCCNCC2)n1 (stereo unspecified) | 5.44 |

| SMILES | cytotoxicity at 10 µM [%] |
| --- | --- |
| CCC(=O)NCC(=O)NCC1(c2c(F)cccc2F)CCCC1 | -0.147 |
| COc1ccc(-n2cc(CNC(=O)c3ccccn3)nn2)cc1 | -4.05 |
| CCOCC(=O)N1CCCn2c(nnc2Cn2cccc2)C1 | -130 |
| CC(C)C(=O)N(C)Cc1nnc2n1CCCCC2 | -8.2 |
| COc1ccc(CNCc2nnc3n2CC(C(F)(F)F)CC3)cc1 (stereo unspecified) | 3.27 |
| CN(C)C(=O)C1(CCCc2ccccn2)CCN1Cc1nccn1C (stereo unspecified) | 8.08 |
| CN(C)CC1(O)CCCN(Cc2ccccc2OCC(=O)N(C)C)C1 (stereo unspecified) | -1.21 |
| COc1nccnc1N1CCC2(CC1)C(=O)N(C)c1ccccc12 | -4.89 |
| CC(NC(=O)NC1CCN(Cc2ccccn2)CC1)c1nncn1C (stereo unspecified) | 0.335 |
| CN(C)C(=O)c1cccc(CN2CCN(CCO)CC2)c1 | -28.6 |
| COCCC(=O)Nc1ccnn1-c1ccccc1 | -2.55 |
| CC(Cn1ccnc1)NC(=O)C1(c2ccc(F)cc2)CCCC1 (stereo unspecified) | -9.98 |
| CCN(C(=O)c1ccc2nnc(C3CCN(CCOC)C3)n2c1)C(C)C (stereo unspecified) | -114 |
| CC(C)C(C(=O)N1CCCN(c2cccnn2)CC1)n1cncn1 (stereo unspecified) | -20.7 |
| CCc1cc(CNC(=O)c2cc(NC(=O)C(C)C)ccc2Cl)[nH]n1 | 9.36 |
| Cc1cc(=O)[nH]c(=O)n1Cc1ccccc1 | -42.6 |
| CCc1nc(C)cc(NC(C)C(=O)Nc2cc(F)ccc2C)n1 (stereo unspecified) | -4.44 |
| Cc1ccsc1CNC1CCCN(Cc2noc(C3CC3)n2)C1 (stereo unspecified) | -4.98 |
| CC(N)Cc1ccccc1Sc1ccccc1 (stereo unspecified) | 5.41 |
| COc1ccc(C)cc1-c1csc(Cn2ccc(=O)[nH]c2=O)n1 | 4.16 |
| CC(c1cccc(-c2nccn2CCc2ccccn2)c1)N(C)C (stereo unspecified) | 7.62 |
| CC(Cc1ccccc1Br)NC(=O)CCS(C)(=O)=O (stereo unspecified) | -4.44 |
| CN(Cc1nc(-c2cccs2)no1)Cc1nc2c(s1)CCCC2 | 3.01 |

| SMILES | cytotoxicity at 10 µM [%] |
| --- | --- |
| N[C@H]1c2ccccc2C[C@@H]1NC(=O)C1CCN(Cc2ccco2)CC1 | -8.57 |
| COCc1nccc(C2CCCN(Cc3cccc(F)c3)C2)n1 (stereo unspecified) | 0.769 |
| Cc1nn(C)c(C)c1C1CCCN1C(=O)CCCNc1ncccn1 (stereo unspecified) | -3.43 |
| CS(=O)(=O)NC(=O)c1ccn(-c2ccccc2Cl)n1 | -4.27 |
| Cc1cc(C)c2nc(CNC3CCNC3=O)cc(O)c2c1 (stereo unspecified) | 5.92 |
| Cc1cc(C)n(CCN2CCN(C(=O)c3ccc(Br)o3)CC2)n1 | -8.46 |
| CC(C)NC(=O)c1ccc2c(c1)C1(CCN(C(C)C)CC1)C(=O)N2 | -7.47 |
| CC(C)Cc1cc(C(=O)N2CCCN(c3ncccn3)CC2)[nH]n1 | 4.57 |
| CC(C)CN1CCc2[nH]cnc2C12CCN(C(=O)c1ccnn1C)CC2 | -4.77 |
| CN(C)CCNC(=O)c1ccccc1NC(=O)c1cc(Cl)ccc1Cl | -1.02 |
| CC(Cn1cc(Br)cn1)C(=O)Nc1ccc(C(N)=O)cc1 (stereo unspecified) | -0.609 |
| c1coc(-c2noc(CN3CCCC(Cn4cncn4)C3)n2)c1 (stereo unspecified) | -7.23 |
| CCc1c(C)nc2n(c1=O)CC(C(=O)Nc1ccccc1F)CS2 (stereo unspecified) | 1.57 |
| COc1ccc2c(c1)c(C(=O)Nc1nnn[nH]1)cn2C | -1.33 |
| O=C(NC[C@@H]1CCCN1)c1cc(COc2cccc(C(F)(F)F)c2)[nH]n1 | -8.31 |
| Cc1cc(CN2CC[C@H]3[C@H]2CCN3S(C)(=O)=O)oc1C | -1.69 |
| CC(C)CCN1CCN(C(=O)c2c[nH]nn2)CC1 | 1.64 |
| Cc1cc(NC(=O)COC(=O)c2ccc(F)cc2Br)n(C)n1 | 6.03 |
| NC(=O)COc1ccc(CNCc2ccc(F)c(F)c2)cc1 | -15.2 |

Source: ChEMBL document CHEMBL4513216, “Probing the Open Global Health Chemical Diversity Library for Multistage-Active Starting Points for Next-Generation Antimalarials” (ACS Infect Dis, 2020)
